{"source": "paper PMC6422158", "about": "(Clinical cancer research : an official journal of the …, 2018)", "key": {"[1]": {"settings": "cited from earlier work"}, "[2]": {"settings": "at doses above 400 mg; first human dose trial; ref 19−22; cited from earlier work"}, "[3]": {"tested_on": "advanced BCC", "settings": "human, in vivo; cited from earlier work"}, "[4]": {"tested_on": "patients with advanced cancer", "assay": "Phase I safety and tolerability", "type": "in vivo"}, "[5]": {"assay": "Plasma pharmacokinetics of LY2940680 and LSN3185556 in patients", "type": "in vivo, human", "method_in_brief": "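Oral dosing was once daily in the morning, 50–600 mg, on 28-day cycles. About 4 mL blood was drawn into EDTA tubes over a 24-h sampling schedule. Parent and metabolite in plasma were quantified by validated LC/MS. Noncompartmental analysis gave Cmax, tmax, AUC0–24, t1/2, Vd/F and CL/F. Accumulation ratio was from AUC0–24, days 1 vs 15, reported as geometric means with %CV.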"}, "[6]": {"tested_on": "Gli1 mRNA", "assay": "Gli1 mRNA expression in skin biopsies", "type": "in vivo, human", "settings": "overall, all doses 50-600 mg QD; interquartile range 80.9%−95.7%", "method_in_brief": "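Normal skin biopsies taken predose, cycle 1 day 15 and cycle 2 day 1 from patients on oral QD dosing (28-day cycles). Post-dose samples were taken 2 h after dosing in escalation, and 24 h after the cycle 2 day 1 dose in confirmation/expansion. GLI1 was measured by RT-PCR, normalised to RPLP0, and % inhibition was derived by 2−ΔΔCT and summarised by dose level.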"}, "[7]": {"tested_on": "advanced cancer", "assay": "Tumor response per RECIST 1.1, all patients on therapy", "type": "in vivo, human", "settings": "84 patients on therapy", "method_in_brief": "(§1)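 Response was assessed by RECIST 1.1 plus investigator assessment. Best response required two CR determinations (or two PR-or-better) before progression. Confirmation used the same radiologic method repeated at least 4 weeks after the initial response. ORR was CR+PR among all patients dosed at least once. Clinical benefit was CR+PR+SD among dosed patients with a measurable lesion.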"}, "[8]": {"tested_on": "locally advanced/metastatic basal cell carcinoma", "assay": "Tumor response per RECIST 1.1, BCC patients", "type": "in vivo, human", "method_in_brief": "as §1"}, "[9]": {"assay": "in vitro", "type": "in vitro ADME", "settings": "human, plasma"}, "[10]": {"molecular_target": "human serum albumin (Homo sapiens, UniProt P02768)", "sequence (P02768 25-609)": "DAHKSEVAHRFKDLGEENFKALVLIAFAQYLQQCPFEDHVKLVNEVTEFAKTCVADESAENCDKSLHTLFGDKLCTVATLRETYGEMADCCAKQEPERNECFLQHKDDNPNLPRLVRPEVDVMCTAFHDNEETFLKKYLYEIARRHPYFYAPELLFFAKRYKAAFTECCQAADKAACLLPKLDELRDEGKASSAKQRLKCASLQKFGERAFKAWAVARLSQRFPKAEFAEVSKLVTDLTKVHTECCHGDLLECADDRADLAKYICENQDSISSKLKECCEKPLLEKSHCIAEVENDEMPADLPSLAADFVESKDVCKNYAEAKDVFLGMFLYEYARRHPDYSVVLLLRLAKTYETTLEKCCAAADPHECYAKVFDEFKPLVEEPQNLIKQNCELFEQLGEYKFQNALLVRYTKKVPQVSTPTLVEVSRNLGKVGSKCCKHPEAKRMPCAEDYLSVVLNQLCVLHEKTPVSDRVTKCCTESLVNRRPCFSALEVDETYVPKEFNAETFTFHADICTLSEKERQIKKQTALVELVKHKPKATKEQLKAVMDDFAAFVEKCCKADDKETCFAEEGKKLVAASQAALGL", "assay": "In vitro binding to human serum albumin", "type": "in vitro ADME"}, "[11]": {"molecular_target": "CYP3A4 (Homo sapiens, UniProt P08684)", "sequence (P08684 whole entry)": "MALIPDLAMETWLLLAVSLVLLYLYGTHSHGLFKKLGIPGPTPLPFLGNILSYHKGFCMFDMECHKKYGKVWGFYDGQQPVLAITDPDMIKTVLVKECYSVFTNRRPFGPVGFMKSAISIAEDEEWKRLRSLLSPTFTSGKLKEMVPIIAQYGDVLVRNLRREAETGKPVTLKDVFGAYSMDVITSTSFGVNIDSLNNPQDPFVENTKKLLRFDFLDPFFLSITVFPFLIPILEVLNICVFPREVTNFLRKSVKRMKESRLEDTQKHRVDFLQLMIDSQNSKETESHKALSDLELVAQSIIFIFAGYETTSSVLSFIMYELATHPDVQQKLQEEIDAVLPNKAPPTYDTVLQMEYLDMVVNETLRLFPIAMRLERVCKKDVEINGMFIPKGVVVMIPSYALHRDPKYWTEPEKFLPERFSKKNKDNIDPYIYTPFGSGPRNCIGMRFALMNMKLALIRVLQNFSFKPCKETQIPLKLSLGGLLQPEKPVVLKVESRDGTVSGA", "assay": "In vitro metabolism by CYP3A4", "type": "in vitro ADME", "settings": "in vitro data"}, "[12]": {"tested_on": "human Smo (hSmo) receptor", "settings": "cited from earlier work"}, "[13]": {"settings": "BCC, prior Hh therapy including vismodegib and sonidegib"}}}
{"smiles": "Cc1c(C(=O)Nc2ccc(N3C[C@@H](C)O[C@@H](C)C3)nc2)cccc1-c1ccc(OC(F)(F)F)cc1", "note": "[sonidegib]", "values": [{"measurement": "Bound to plasma protein", "setting": "[1]", "value": "over 99%"}, {"measurement": "PK linearity", "setting": "[2]", "value": "nonlinear PK"}, {"measurement": "Efficacy in advanced BCC patients previously treated with vismodegib", "setting": "[3]", "value": "not efficacious"}]}
{"smiles": "CN(C(=O)c1ccc(F)cc1C(F)(F)F)C1CCN(c2nnc(-c3ccnn3C)c3ccccc23)CC1", "note": "[LY2940680, taladegib]", "values": [{"measurement": "AE resulting in dose reductions: decreased appetite", "setting": "[4]; human, in vivo", "value": 3}, {"measurement": "AE resulting in dose reductions: dysgeusia", "setting": "[4]; human, in vivo", "value": 3}, {"measurement": "AE resulting in dose reductions: fatigue", "setting": "[4]; human, in vivo", "value": 8}, {"measurement": "AE resulting in dose reductions: muscle spasms", "setting": "[4]; human, in vivo", "value": 8}, {"measurement": "AE resulting in dose reductions: nausea", "setting": "[4]; human, in vivo", "value": 3}, {"measurement": "AE resulting in dose reductions: weight decreased", "setting": "[4]; human, in vivo", "value": 3}, {"measurement": "Patients who discontinued treatment because of AE", "setting": "[4]; human, in vivo", "value": 10}, {"measurement": "Patients with SAEs", "setting": "[4]; human, in vivo", "value": 22, "unit": "patients"}, {"measurement": "Patients with at least 1 dose reduction", "setting": "[4]; human, in vivo", "value": 16, "unit": "patients"}, {"measurement": "Patients with DLTs", "setting": "[4]; human, in vivo, 1 cycle", "value": 4, "unit": "patients"}, {"measurement": "DLT observed", "setting": "[4]; human, in vivo, 22 day", "value": "grade 3 hyponatremia"}, {"measurement": "Maximum tolerable dose (MTD)", "setting": "[4]; oral QD, 3+3 dose escalation 50 to 600 mg", "value": 400, "unit": "mg"}, {"measurement": "Accumulation ratio based on AUC0–24", "setting": "[5]; LY2940680, between days 1 and 15, QD, range 0.7−4.8, 39% CV", "value": "approximately 2"}, {"measurement": "Steady state attained", "setting": "[5]; QD dosing", "value": "cycle 2, day 1"}, {"measurement": "Dose proportionality of Cmax and AUC0–24", "setting": "[5]; after multiple doses", "value": "did not suggest any large deviation from dose proportionality"}, {"measurement": "Time to reach Cmax", "setting": "[5]; after single- and multiple-dose oral administrations", "value": "approximately 3 hours"}, {"measurement": "PK variability on exposure", "setting": "[5]; human, in vivo", "value": "approximately 70%"}, {"measurement": "Vd/F", "setting": "[5]; human, plasma, po", "value": 235, "unit": "L"}, {"measurement": "CL/F (geometric mean)", "setting": "[5]; oral, 70% CV", "value": 8.2, "unit": "L/h"}, {"measurement": "Gli1 inhibition in normal skin (median)", "setting": "[6]", "value": 92.3, "unit": "%"}, {"measurement": "Best response of SD", "setting": "[7]", "value": "26 (30.9%) patients (%)"}, {"measurement": "Best response of progressive disease", "setting": "[7]", "value": "24 (28.6%) patients (%)"}, {"measurement": "Confirmed CR", "setting": "[7]", "value": "5 (5.9%) patients (%)"}, {"measurement": "Confirmed PR", "setting": "[7]", "value": "16 (19.0%) patients (%)"}, {"measurement": "Patients with a response", "setting": "[7]", "value": "22 (26.2%) patients (%)"}, {"measurement": "Unconfirmed PR", "setting": "[7]", "value": "1 (1.2%) patients (%)"}, {"measurement": "Best overall response of CR or PR", "setting": "[8]; 16 BCC patients requiring dose reductions", "value": "9 (56.3%) patients (%)"}, {"measurement": "Best overall response of CR or PR", "setting": "[8]; 47 BCC patients", "value": "22 (46.8%) patients (%)"}, {"measurement": "Best response of progressive disease", "setting": "[8]; 47 BCC patients", "value": 1, "unit": "patient"}, {"measurement": "Best response of SD", "setting": "[8]; 47 BCC patients (twenty-one patients)", "value": 44.7, "unit": "%"}, {"measurement": "Best response of non-CR nonprogressive disease", "setting": "[8]; 47 BCC patients, based on nontarget lesions", "value": 1, "unit": "patient"}, {"measurement": "Responses in Hh treatment-naïve patients", "setting": "[8]; BCC", "value": 68.8, "unit": "%"}, {"measurement": "Responses in Hh treatment-naïve patients (responders/patients)", "setting": "[8]; BCC", "value": "11/16"}, {"measurement": "Estimated median PFS", "setting": "[8]; BCC expansion phase (n = 40), 400 mg QD, 95% CI 7.62−17.54", "value": 12.0, "unit": "months"}, {"measurement": "Estimated response rate", "setting": "[8]; BCC patients (n = 47), 95% CI 32.1%−61.9%", "value": 46.8, "unit": "%"}, {"measurement": "Disease control rate", "setting": "[8]; BCC patients, 95% CI 82.5%−98.7%", "value": 93.6, "unit": "%"}, {"measurement": "Responses in patients previously treated with Hh therapy", "setting": "[8]; [13]", "value": 35.5, "unit": "%"}, {"measurement": "Responses in patients previously treated with Hh therapy (responders/patients)", "setting": "[8]; [13]", "value": "11/31"}, {"measurement": "Duration of sustained response, single patient", "setting": "[8]; Hh-inhibitor treatment–naïve locally advanced BCC, 50 mg QD, PR", "value": 8.3, "unit": "months"}, {"measurement": "Confirmed CR", "setting": "[8]; number of the 16 BCC patients requiring dose reductions", "value": 3}, {"measurement": "Confirmed CR", "setting": "[8]; number of the 47 BCC patients", "value": 5}, {"measurement": "Confirmed PR", "setting": "[8]; number of the 47 BCC patients", "value": 16}, {"measurement": "Unconfirmed PR", "setting": "[8]; number of the 47 BCC patients", "value": 1}, {"measurement": "fraction unbound", "setting": "[9]", "value": 0.056}, {"measurement": "Concentration dependence of binding to human serum albumin", "setting": "[10]; 1 to 10 μmol/L", "value": "no apparent concentration-dependent binding"}, {"measurement": "Predominant plasma-binding protein", "setting": "[10]; tested with human serum albumin and human α−1-acid glycoprotein", "value": "Human serum albumin"}, {"measurement": "Fraction metabolized by CYP3A4", "setting": "[11]", "value": 100, "unit": "%"}, {"measurement": "Binding to hSmo receptor", "setting": "[12]", "value": "competitively inhibits binding of an hSmo agonist"}]}
